Converted amounts (≈) assume the structure as drawn.
Key:
[1] = Antitubercular activity against Mycobacterium tuberculosis H37Ra ATCC 25177 dormant stage infected in human THP1 cells measured on day 12 by nitrate reductase assay; assay type: functional, THP-1; settings: ATCC 25177, 288 h
[2] = Antitubercular activity against Mycobacterium tuberculosis H37Ra ATCC 25177 active stage infected in human THP1 cells measured on day 8 by nitrate reductase assay; assay type: functional, THP-1; settings: ATCC 25177, 192 h
[3] = Antitubercular activity against Mycobacterium tuberculosis H37Ra ATCC 25177 active stage measured on day 8 by XTT reduction menadione based two-fold dilution assay; assay type: functional; settings: ATCC 25177, 192 h
Summary of the method: (§1)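 M. tuberculosis H37Ra ATCC 25177 was exposed to 0.7–100 μg/mL in two-fold steps (0.7, 1.5, 3.1 … 100). Active stage was read after 8 days and dormant stage after 12 days of incubation. Inhibition was read by XTT reduction menadione assay (XRMA), absorbance 470 nm. MIC90 is the concentration giving ≥90% inhibition (µg/mL).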

[4] = Antitubercular activity against Mycobacterium tuberculosis H37Ra ATCC 25177 dormant stage measured on day 12 by XTT reduction menadione based two-fold dilution assay; assay type: functional; settings: ATCC 25177, 288 h; summary of the method: as §1
[5] = Antitubercular activity against Mycobacterium bovis BCG ATCC 35743 active stage measured on day 8 by nitrate reductase based two-fold dilution assay; assay type: functional, Mycobacterium bovis BCG str. ATCC 35743; settings: Mycobacterium tuberculosis variant bovis BCG, ATCC 35743, 192 h
[6] = Antitubercular activity against Mycobacterium bovis BCG ATCC 35743 dormant stage measured on day 12 by nitrate reductase based two-fold dilution assay; assay type: functional, Mycobacterium bovis BCG str. ATCC 35743; settings: Mycobacterium tuberculosis variant bovis BCG, ATCC 35743, 288 h
[7] = Cytotoxicity against human THP1 cells by MTT assay; assay type: toxicity, cell-based, THP-1; settings: for GI50: THP1 cells; for GI90: thp-1
[8] = Cytotoxicity against human MCF7 cells by MTT assay; assay type: toxicity, cell-based; settings: for GI50: MCF7 cells; for GI90: mcf7
[9] = Cytotoxicity against human HCT116 cells by MTT assay; assay type: toxicity, cell-based, HCT-116; settings: for GI50: HCT116 cells; for GI90: hct-116
[10] = Selectivity index, ratio of GI50 for human MCF7 cells to MIC90 for Mycobacterium tuberculosis H37Ra ATCC 25177 active stage; assay type: toxicity, cell-based; settings: read-out: Selectivity Index
Summary of the method: (§2)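 Cytotoxicity was measured on human MCF-7, HCT116 and THP-1 cells by MTT assay, with paclitaxel as reference. GI50 is the concentration inhibiting 50% of cell growth. The selectivity index is GI50 for the given cell line divided by MIC90 for the given mycobacterial strain and stage.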

[11] = Selectivity index, ratio of GI50 for human MCF7 cells to MIC90 for Mycobacterium tuberculosis H37Ra ATCC 25177 dormant stage; assay type: toxicity, cell-based; settings: read-out: Selectivity Index
Summary of the method: (§3)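 Cytotoxicity was measured on human MCF-7, HCT116 and THP-1 cells by MTT assay, with paclitaxel as reference. The selectivity index is GI50 for the given cell line divided by MIC90 for the given mycobacterial strain and stage.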

[12] = Selectivity index, ratio of GI50 for human MCF7 cells to MIC90 for Mycobacterium bovis BCG ATCC 35743 active stage; assay type: toxicity, cell-based; settings: read-out: Selectivity Index; summary of the method: as §2
[13] = Selectivity index, ratio of GI50 for human MCF7 cells to MIC90 for Mycobacterium bovis BCG ATCC 35743 dormant stage; assay type: toxicity, cell-based; settings: read-out: Selectivity Index; summary of the method: as §3
[14] = Selectivity index, ratio of GI50 for human HCT116 cells to MIC90 for Mycobacterium tuberculosis H37Ra ATCC 25177 active stage; assay type: toxicity, cell-based, HCT-116; settings: read-out: Selectivity Index; summary of the method: as §2
[15] = Selectivity index, ratio of GI50 for human HCT116 cells to MIC90 for Mycobacterium tuberculosis H37Ra ATCC 25177 dormant stage; assay type: toxicity, cell-based, HCT-116; settings: read-out: Selectivity Index; summary of the method: as §3
[16] = Selectivity index, ratio of GI50 for human HCT116 cells to MIC90 for Mycobacterium bovis BCG ATCC 35743 active stage; assay type: toxicity, cell-based, HCT-116; settings: read-out: Selectivity Index; summary of the method: as §2
[17] = Selectivity index, ratio of GI50 for human HCT116 cells to MIC90 for Mycobacterium bovis BCG ATCC 35743 dormant stage; assay type: toxicity, cell-based, HCT-116; settings: read-out: Selectivity Index; summary of the method: as §3
[18] = Selectivity index, ratio of GI50 for human THP1 cells to MIC90 for Mycobacterium tuberculosis H37Ra ATCC 25177 active stage; assay type: toxicity, cell-based, THP-1; settings: read-out: Selectivity Index; summary of the method: as §2
[19] = Selectivity index, ratio of GI50 for human THP1 cells to MIC90 for Mycobacterium tuberculosis H37Ra ATCC 25177 dormant stage; assay type: toxicity, cell-based, THP-1; settings: read-out: Selectivity Index; summary of the method: as §3
[20] = Selectivity index, ratio of GI50 for human THP1 cells to MIC90 for Mycobacterium bovis BCG ATCC 35743 active stage; assay type: toxicity, cell-based, THP-1; settings: read-out: Selectivity Index; summary of the method: as §2
[21] = Selectivity index, ratio of GI50 for human THP1 cells to MIC90 for Mycobacterium bovis BCG ATCC 35743 dormant stage; assay type: toxicity, cell-based, THP-1; settings: read-out: Selectivity Index; summary of the method: as §3
Escherichia coli [22] = experiment: Growth inhibition of Escherichia coli at 30 ug/ml; assay type: functional; settings: read-out: GI
Escherichia coli [23] = experiment: Growth inhibition of Escherichia coli at 10 ug/ml; assay type: functional; settings: read-out: GI
Escherichia coli [24] = experiment: Growth inhibition of Escherichia coli at 3 ug/ml; assay type: functional; settings: read-out: GI
Summary of the method: (§4)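 Screened against Gram-negative E. coli and P. aeruginosa and Gram-positive S. aureus and B. subtilis. Compound was tested at 3 µg/ml, and the read-out is percent growth inhibition.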

Pseudomonas aeruginosa [25] = experiment: Growth inhibition of Pseudomonas aeruginosa at 30 ug/ml; assay type: functional; settings: read-out: GI
Pseudomonas aeruginosa [26] = experiment: Growth inhibition of Pseudomonas aeruginosa at 10 ug/ml; assay type: functional; settings: read-out: GI
Pseudomonas aeruginosa [27] = experiment: Growth inhibition of Pseudomonas aeruginosa at 3 ug/ml; assay type: functional; settings: read-out: GI; summary of the method: as §4
Staphylococcus aureus [28] = experiment: Growth inhibition of Staphylococcus aureus at 30 ug/ml; assay type: functional; settings: read-out: GI
Staphylococcus aureus [29] = experiment: Growth inhibition of Staphylococcus aureus at 10 ug/ml; assay type: functional; settings: read-out: GI
Staphylococcus aureus [30] = experiment: Growth inhibition of Staphylococcus aureus at 3 ug/ml; assay type: functional; settings: read-out: GI; summary of the method: as §4
Bacillus subtilis [31] = experiment: Growth inhibition of Bacillus subtilis at 30 ug/ml; assay type: functional; settings: read-out: GI
Bacillus subtilis [32] = experiment: Growth inhibition of Bacillus subtilis at 10 ug/ml; assay type: functional; settings: read-out: GI
Bacillus subtilis [33] = experiment: Growth inhibition of Bacillus subtilis at 3 ug/ml; assay type: functional; settings: read-out: GI; summary of the method: as §4

SMILES | MIC90 [1] [µg/mL] | MIC90 [2] [µg/mL] | IC50 [3] [µg/mL] | MIC90 [3] [µg/mL] | IC50 [4] [µg/mL] | MIC90 [4] [µg/mL] | IC50 [5] [µg/mL] | MIC90 [5] [µg/mL] | IC50 [6] [µg/mL] | MIC90 [6] [µg/mL] | GI50 [7] [µg/mL] | GI90 [7] [µg/mL] | GI50 [8] [µg/mL] | GI90 [8] [µg/mL] | GI50 [9] [µg/mL] | GI90 [9] [µg/mL] | selectivity ratio [10] | selectivity ratio [11] | selectivity ratio [12] | selectivity ratio [13] | also measured
C/C(=N\Nc1nc(-c2ccc(Br)cc2)cs1)c1sc(C)nc1C | 48.8 (≈ 120 µM) | 47.9 (≈ 118 µM) | 0.15 (≈ 0.368 µM) | 44.1 (≈ 108 µM) | 0.66 (≈ 1.62 µM) | 43.7 (≈ 107 µM) | 1.6 (≈ 3.93 µM) | 11.4 (≈ 28 µM) | 2.51 (≈ 6.16 µM) | 10.6 (≈ 26 µM) | > 100 | > 100 | > 100 | > 100 | > 100 | > 100 | 2 | 2 | 9 | 9 | selectivity ratio [14]: 2; selectivity ratio [15]: 2; selectivity ratio [16]: 9; selectivity ratio [17]: 9; selectivity ratio [18]: 2; selectivity ratio [19]: 2; selectivity ratio [20]: 9; selectivity ratio [21]: 9; inhibition of growth at 30 µg/mL (Escherichia coli [22]): 82%; inhibition of growth at 10 µg/mL (Escherichia coli [23]): 70.7%; inhibition of growth at 3 µg/mL (Escherichia coli [24]): 35.8%; inhibition of growth at 30 µg/mL (Pseudomonas aeruginosa [25]): 82.1%; inhibition of growth at 10 µg/mL (Pseudomonas aeruginosa [26]): 69.5%; inhibition of growth at 3 µg/mL (Pseudomonas aeruginosa [27]): 30.5%; inhibition of growth at 30 µg/mL (Staphylococcus aureus [28]): 81%; inhibition of growth at 10 µg/mL (Staphylococcus aureus [29]): 68.8%; inhibition of growth at 3 µg/mL (Staphylococcus aureus [30]): 31.2%; inhibition of growth at 30 µg/mL (Bacillus subtilis [31]): 79.5%; inhibition of growth at 10 µg/mL (Bacillus subtilis [32]): 66.4%; inhibition of growth at 3 µg/mL (Bacillus subtilis [33]): 25.9%
C/C(=N\Nc1nc(-c2ccccc2)cs1)c1sc(-c2ccccc2)nc1C | 12 (≈ 30.7 µM) | 15.6 (≈ 39.9 µM) | 0.17 (≈ 0.435 µM) | 9.46 (≈ 24.2 µM) | 0.98 (≈ 2.51 µM) | 12.8 (≈ 32.7 µM) | 8.75 (≈ 22.4 µM) | 21.2 (≈ 54.3 µM) | 7.95 (≈ 20.4 µM) | 18.7 (≈ 47.9 µM) | > 100 | > 100 | > 100 | > 100 | > 100 | > 100 | 11 | 8 | 5 | 5 | selectivity ratio [14]: 11; selectivity ratio [15]: 8; selectivity ratio [16]: 5; selectivity ratio [17]: 5; selectivity ratio [18]: 11; selectivity ratio [19]: 8; selectivity ratio [20]: 5; selectivity ratio [21]: 5; inhibition of growth at 30 µg/mL (Escherichia coli [22]): 78.5%; inhibition of growth at 10 µg/mL (Escherichia coli [23]): 56.6%; inhibition of growth at 3 µg/mL (Escherichia coli [24]): 17.5%; inhibition of growth at 30 µg/mL (Pseudomonas aeruginosa [25]): 78.2%; inhibition of growth at 10 µg/mL (Pseudomonas aeruginosa [26]): 53.8%; inhibition of growth at 3 µg/mL (Pseudomonas aeruginosa [27]): 10.2%; inhibition of growth at 30 µg/mL (Staphylococcus aureus [28]): 77.2%; inhibition of growth at 10 µg/mL (Staphylococcus aureus [29]): 53.6%; inhibition of growth at 3 µg/mL (Staphylococcus aureus [30]): 11.6%; inhibition of growth at 30 µg/mL (Bacillus subtilis [31]): 75.5%; inhibition of growth at 10 µg/mL (Bacillus subtilis [32]): 50.1%; inhibition of growth at 3 µg/mL (Bacillus subtilis [33]): 4.82%

Source: ChEMBL document CHEMBL3872252, “New bithiazolyl hydrazones: Novel synthesis, characterization and antitubercular evaluation” (Bioorg Med Chem Lett, 2017)
